Results published in article PMC7881813 (The Indian Journal of Medical Research, 2020).

How the values were obtained:
EAC-bearing mice [1] = test: Haematological parameters of EAC-bearing mice; type: in vivo, mouse; details: for Effect on haematological counts (in words): respective IC50 dosage; for Hb / Platelets / RBC / WBC: treatment at IC50 dose, mean±SD n=6
In short: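 Female Swiss albino mice (7–8 wk) inoculated intraperitoneally with 1×10⁶ EAC cells on day 0, then treated on days 1–10. After 4 h fasting, heparinised cardiac blood collected. Haemoglobin by Sahli's method; RBC, WBC and platelets on an automated haematology analyser. Mean±SD, six mice per group.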

EAC-bearing mice [2] = test: Survivability study; type: in vivo, mouse; details: respective IC50 dosages, n=10
In short: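 EAC-bearing mice (1×10⁶ cells intraperitoneally), ten per group, treated beginning 24 h after inoculation. Survival days recorded. ILS% = (T−C)/C×100, with T the survival days of treated mice and C those of untreated mice. Kaplan–Meier survival analysis.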

EAC cells = test: In vivo IC50 determination in EAC cells by trypan blue dye exclusion; details: Mus musculus, 24 h, read-out: IC50 (50 per cent lethality of EAC cells) in vivo
MCF-7 cells [3] = test: MTT assay for IC50 determination, MCF-7; type: cell-based; details: Homo sapiens, MCF7, read-out: IC50 for MCF-7
MDA-MB-231 cells [4] = test: MTT assay for IC50 determination, MDA-MB-231; type: cell-based; details: Homo sapiens, MDA-MB-231, read-out: IC50 for MDA-MB-231
EAC-bearing mice [5] = test: Hepatotoxicity and kidney toxicity parameters of EAC-bearing mice; type: in vivo, mouse; details: treatment at IC50 dosage; for ALP / ALT / AST / Creatinine / Urea: EAC-bearing mice, mean±SD n=6
normal murine fibroblast = test: MTT cytotoxicity on normal mouse fibroblast; type: cell-based; details: xanthones up to highest concentration, cisplatin at 20 μM, XD at 1 and 5 μM
[6] = system: liver cytosol of EAC-bearing mice; test: Antioxidative enzymes and LPO in liver cytosol of EAC-bearing mice; type: in vivo, mouse
In short: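 Liver from female Swiss albino mice bearing intraperitoneal EAC. After 15 days of treatment: GST in liver cytosol, rise in A340 with CDNB substrate, as CDNB-GSH conjugate formed per min per mg protein. GPx in post-mitochondrial fraction, fall in A340 after H₂O₂ addition, as nmol NADPH used per min per mg protein. Mean±SD, six per group.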

normal mice = test: Chronic toxicity study with therapeutic dosage of XD; type: in vivo, mouse; details: 8 μM, oral, 40 days, data not shown
In short: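 Normal mice dosed orally with XD for 40 days; controls got 0.9% saline. After 4 h fasting, blood drawn by cardiac puncture, clotted, spun at 2000×g for 15 min, serum held at −20°C. ALT, ALP, urea and creatinine measured on an automated clinical chemistry analyser.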

[7] = system: EAC, MCF-7 and MDA-MB-231 cells; test: Intracellular ROS generation; type: cell-based; details: XD at respective IC50 (8.1, 1 and 5 μM), in vivo and in vitro, vs untreated
normal fibroblast = test: Intracellular ROS generation; type: cell-based, mouse; details: treatment with 50 μM
MCF-7 cells [8] = test: Comet assay, MCF-7 cells; type: cell-based, human; details: MCF-7, XD 1 μM
In short: (§1)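 Alkaline comet assay, about 10⁴ cells/slide in 1% low-melt agarose over normal agarose, capped with 0.5% low-melt agarose. Lysis overnight at 4°C (2.5 M NaCl, 100 mM Na₂-EDTA, 10 mM Tris, 1% Triton X-100, 10% DMSO, pH 10.0). Electrophoresis at pH 13.1, 30 min, 300 mA, 20 V. Tris neutralisation, ethidium bromide staining. Per cent damaged cells among 150–200 scored per slide.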

MDA-MB-231 cells [9] = test: Comet assay, MDA-MB-231 cells; type: cell-based, human; details: MDA-MB-231, XD 5 μM
In short: as §1

[10] = system: normal cells (fibroblast); test: Comet assay, normal fibroblast; type: cell-based, mouse; details: highest dose of 40 μM
In short: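 Mouse fibroblasts treated with XD 24 h after seeding and harvested 48 h later. Alkaline comet assay: cells in low-melt agarose layers, overnight lysis at 4°C at pH 10.0, electrophoresis at pH 13.1 for 30 min (300 mA, 20 V), neutralisation, ethidium bromide stain. Fluorescence microscopy; damaged-cell per cent and tail length from 150–200 cells per slide.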

[11] = system: EAC, MCF-7 and MDA-MB-231 cells; test: DNA fragmentation assay; type: cell-based; details: XD at respective IC50 dosage (8.1, 1 and 5 μM)
[12] = system: EAC, MCF-7 and MDA-MB-231 cells; test: Cell cycle phase distribution by flow cytometry; type: cell-based; details: 10 days of treatment in vivo and 48 h in vitro, vs control
In short: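 EAC cells taken from mice 10 days after daily XD dosing (days 1–10 after intraperitoneal inoculation with 1×10⁶ cells), PBS-washed and haemocytometer-counted. […] Cell-cycle distribution, including SubG0, by flow cytometry. Repeated at least three times.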

[13] = system: EAC, MCF-7 and MDA-MB-231 cells; test: TUNEL assay; type: cell-based; details: in vivo and in vitro models, vs control
In short: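 EAC cells recovered from the peritoneum of mice after 10 days of XD dosing, PBS-washed, smeared and fixed in 4% paraformaldehyde. MCF-7 and MDA-MB-231 cells grown on coverslips and fixed in paraformaldehyde. Fluorescein in situ cell-death (TUNEL) kit used per manufacturer; positive cells imaged by fluorescence microscopy at ×20.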

Bax:Bcl-2 = test: Western blot Bax:Bcl-2 ratio; type: cell-based; details: EAC, MCF-7 and MDA-MB-231 cells, XD-treated vs control
In short: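 Whole-cell extracts prepared from control and XD-treated EAC, MCF-7 and MDA-MB-231 cells. Bax and Bcl-2 immunoblotted and the Bax:Bcl-2 ratio calculated. EAC cells came from mice dosed on days 1–10 after intraperitoneal tumour inoculation. Repeated at least three times, mean±SD.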

[14] = EAC-bearing mice, XD-treated 8.1 µM

In the case of N.N.[Cl][Pt][Cl] [Cisplatin, reference compound], the “Effect on haematological counts (in words)” value (EAC-bearing mice [1]) is reported as “lowering of RBC, Hb and platelets”, the Hb (EAC-bearing mice [1]) is reported as 2.1 ± 0.4 g/dL and the Platelets (EAC-bearing mice [1]) is reported as 200±2 10^3/µl. For the same molecule, the RBC (EAC-bearing mice [1]) was 2.7±0.6 10^6/µl, the WBC (EAC-bearing mice [1]) was 35.8±0.8 10^3/µl and the “Increase in life span of tumour-bearing mice (ILS%)” value (shortened to “Increase in life span … (ILS%)”) (EAC-bearing mice [2]) was 36.36%.
COc1cc(O)c2c(=O)c3c(OC)c(OC)ccc3oc2c1 [XA, 1-hydroxy-3,7,8-trimethoxyxanthone] showed an IC50 (EAC cells) of 48.5 µM, an IC50 (MCF-7 cells [3]) of 30 µM and an IC50 (MDA-MB-231 cells [4]) of 50 µM. The Hb (EAC-bearing mice [1]) was 7.5 ± 0.8 g/dL, the Platelets (EAC-bearing mice [1]) was 456±3 10^3/µl and the RBC (EAC-bearing mice [1]) was 4.15±0.4 10^6/µl. The WBC (EAC-bearing mice [1]) was 30.8±0.6 10^3/µl, the ALP (EAC-bearing mice [5]) was 103±3 IU/l and the ALT (EAC-bearing mice [5]) was 91±3 IU/l. The AST (EAC-bearing mice [5]) was 350±1 IU/l, the Creatinine (EAC-bearing mice [5]) was 1.7 ± 0.09 mg/dL and the Urea (EAC-bearing mice [5]) was 71 ± 8 mg/dL. The “Increase in life span … (ILS%)” value (EAC-bearing mice [2]) was 45%.
In the case of COc1cc(O)c2c(=O)c3c(O)ccc(OC)c3oc2c1 [XB, 1,8-dihydroxy-3,5-dimethoxyxanthone], the IC50 (EAC cells) is reported as 48.5 µM, the IC50 (MCF-7 cells [3]) is reported as 25 µM and the IC50 (MDA-MB-231 cells [4]) is reported as 30 µM. For the same molecule, the Hb (EAC-bearing mice [1]) was 7.4 ± 0.5 g/dL, the Platelets (EAC-bearing mice [1]) was 596±4 10^3/µl and the RBC (EAC-bearing mice [1]) was 4.75±0.3 10^6/µl. The WBC (EAC-bearing mice [1]) was 24.6±0.6 10^3/µl, the ALP (EAC-bearing mice [5]) was 160±5 IU/l and the ALT (EAC-bearing mice [5]) was 93±4 IU/l. For the same molecule, the AST (EAC-bearing mice [5]) was 335±8 IU/l, the Creatinine (EAC-bearing mice [5]) was 1.1 ± 0.09 mg/dL and the Urea (EAC-bearing mice [5]) was 67 ± 8 mg/dL. The “Increase in life span … (ILS%)” value (EAC-bearing mice [2]) was 63%.
COc1cc(O)c2c(=O)c3c(OC)ccc(OC)c3oc2c1 [XC, 1-hydroxy-3,5,8-trimethoxyxanthone] showed an IC50 (EAC cells) of 32.4 µM, an IC50 (MCF-7 cells [3]) of 8 µM and an IC50 (MDA-MB-231 cells [4]) of 25 µM. The Hb (EAC-bearing mice [1]) was 7.9 ± 0.9 g/dL, the Platelets (EAC-bearing mice [1]) was 441±2 10^3/µl and the RBC (EAC-bearing mice [1]) was 5.75±0.2 10^6/µl. The WBC (EAC-bearing mice [1]) was 27.2±0.8 10^3/µl, the ALP (EAC-bearing mice [5]) was 106±2 IU/l and the ALT (EAC-bearing mice [5]) was 85±5 IU/l. It also gave an AST (EAC-bearing mice [5]) of 355±9 IU/l, a Creatinine (EAC-bearing mice [5]) of 1.2 ± 0.09 mg/dL and a Urea (EAC-bearing mice [5]) of 79 ± 8 mg/dL. For the same molecule, the “Increase in life span … (ILS%)” value (EAC-bearing mice [2]) was 81%.
With COc1cc(O)c2c(=O)c3c(O)ccc(O)c3oc2c1 [XD, 1,5,8-trihydroxy-3-methoxyxanthone] the IC50 (EAC cells) was 8.1 µM, the IC50 (MCF-7 cells [3]) was 1 µM and the IC50 (MDA-MB-231 cells [4]) was 5 µM. The “Effect on normal murine fibroblast” value (normal murine fibroblast) was “without affecting the normal cells”, the “Effect on haematological counts (in words)” value (EAC-bearing mice [1]) was “lower WBC and platelet counts back to normal level” and the Hb (EAC-bearing mice [1]) was 10 ± 2 g/dL. The Platelets (EAC-bearing mice [1]) was 341±8 10^3/µl, the RBC (EAC-bearing mice [1]) was 5.05±0.5 10^6/µl and the WBC (EAC-bearing mice [1]) was 17.2±0.2 10^3/µl. The ALP (EAC-bearing mice [5]) was 57.2±2 IU/l, the ALT (EAC-bearing mice [5]) was 79±2 IU/l and the AST (EAC-bearing mice [5]) was 205±5 IU/l. For the same molecule, the Creatinine (EAC-bearing mice [5]) was 0.7 ± 0.09 mg/dL, the Urea (EAC-bearing mice [5]) was 41 ± 8 mg/dL and the “Liver and kidney toxicity parameters in tumour-bearing mice” value (EAC-bearing mice [5]; compared to normal mice) was “almost back to normal”. For the same molecule, the “Increase in life span … (ILS%)” value (EAC-bearing mice [2]) was 140%, the CAT ([6]; Drug control group) was 0.4±0.06 units/mg and the GPx ([6]; Drug control group) was 8.28 ± 0.6 nmol/mg. For the same molecule, the GSH ([6]; Drug control group) was 2.6 ± 0.3 nmol/mg, the GST ([6]; Drug control group) was 8 ± 0.6 nmol/mg and the LPO ([6]; Drug control group) was 1.6 ± 0.09 mol/mg. For the same molecule, the SOD ([6]; Drug control group) was 17±6 units/mg, the GPx [6, 14] was 9.9 ± 2 nmol/mg and the GSH [6, 14] was 5.72 ± 1 nmol/mg. It also gave a GST [6, 14] of 15 ± 5 nmol/mg, an LPO [6, 14] of 1.8 ± 0.09 mol/mg and an SOD [6, 14] of 35±0.8 units/mg. The “Chronic toxicity (liver and kidney toxicity parameters)” value (normal mice) was “did not show any toxicity”, the ROS level [7] was “significantly (P<0.001) increased” and the “ROS generation in normal fibroblast” value (normal fibroblast) was “augmentation of ROS generation was not seen”. The “per cent of damaged cells (comet assay)” value (MCF-7 cells [8]) was 65 per cent, the “per cent of damaged cells (comet assay)” value (MDA-MB-231 cells [9]) was 67 per cent and the “DNA damage in normal cells (comet assay)” value [10] was “no DNA damage was seen in normal cells”. The DNA fragmentation [11] was “smearing pattern”, the SubG0 population [12] was “significantly (P<0.001) increase” and the “Apoptosis by TUNEL assay” value [13] was “significant apoptosis”. For the same molecule, the “intracellular Bax:Bcl-2 ratio” value (Bax:Bcl-2) was “significant (P<0.001) augmentation”.
